Data as given in ChEMBL document CHEMBL1833867, “Conformationally constrained analogs of BAY 59-3074 as novel cannabinoid receptor ligands” (Bioorg Med Chem Lett, 2011).

Tests used:
[1] = Binding affinity to CB receptor in rat brain membranes; type: cell membranes
Method in brief: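 Radioligand competition binding at rat CB1, displacing [3H]CP55,940.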

Cannabinoid receptor 1 = Cannabinoid receptor 1 (Rattus norvegicus, UniProt P20272); assay: Displacement of [3H]CP55940 from rat cannabinoid CB1 receptor
Chain of Cannabinoid receptor 1 (P20272 whole entry): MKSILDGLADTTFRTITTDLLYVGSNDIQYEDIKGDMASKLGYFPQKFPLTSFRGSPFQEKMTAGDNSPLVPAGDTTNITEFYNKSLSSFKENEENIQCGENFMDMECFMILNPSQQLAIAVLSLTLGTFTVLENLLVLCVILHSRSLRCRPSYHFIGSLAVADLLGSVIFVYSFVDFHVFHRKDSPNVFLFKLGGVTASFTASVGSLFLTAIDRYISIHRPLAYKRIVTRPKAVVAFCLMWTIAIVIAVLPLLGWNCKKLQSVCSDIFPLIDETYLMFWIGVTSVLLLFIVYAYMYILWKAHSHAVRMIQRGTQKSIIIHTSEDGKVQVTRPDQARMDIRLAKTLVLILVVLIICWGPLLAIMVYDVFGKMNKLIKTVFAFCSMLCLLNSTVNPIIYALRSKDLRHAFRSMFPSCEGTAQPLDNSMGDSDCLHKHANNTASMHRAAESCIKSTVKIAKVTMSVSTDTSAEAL

Cannabinoid receptor 2 [2] = target: Cannabinoid receptor 2 (Mus musculus, UniProt P47936); assay: Displacement of [3H]CP55940 from mouse cannabinoid CB2 receptor
Chain of Cannabinoid receptor 2 (Mus musculus, UniProt P47936) (P47936 whole entry): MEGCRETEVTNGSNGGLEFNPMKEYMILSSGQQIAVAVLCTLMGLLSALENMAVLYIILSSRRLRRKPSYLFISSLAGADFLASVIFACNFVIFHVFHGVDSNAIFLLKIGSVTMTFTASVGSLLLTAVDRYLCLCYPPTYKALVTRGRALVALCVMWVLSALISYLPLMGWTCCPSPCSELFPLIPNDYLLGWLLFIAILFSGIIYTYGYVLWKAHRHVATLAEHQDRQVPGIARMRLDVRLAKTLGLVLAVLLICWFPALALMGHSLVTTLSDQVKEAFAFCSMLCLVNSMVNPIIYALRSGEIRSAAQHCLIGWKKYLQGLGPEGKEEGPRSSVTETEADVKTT

Cannabinoid receptor 2 [3] = target: Cannabinoid receptor 2 (Homo sapiens, UniProt P34972); assay: Displacement of [3H]CP55940 from human cannabinoid CB2 receptor
Chain of Cannabinoid receptor 2 (Homo sapiens, UniProt P34972) (P34972 whole entry): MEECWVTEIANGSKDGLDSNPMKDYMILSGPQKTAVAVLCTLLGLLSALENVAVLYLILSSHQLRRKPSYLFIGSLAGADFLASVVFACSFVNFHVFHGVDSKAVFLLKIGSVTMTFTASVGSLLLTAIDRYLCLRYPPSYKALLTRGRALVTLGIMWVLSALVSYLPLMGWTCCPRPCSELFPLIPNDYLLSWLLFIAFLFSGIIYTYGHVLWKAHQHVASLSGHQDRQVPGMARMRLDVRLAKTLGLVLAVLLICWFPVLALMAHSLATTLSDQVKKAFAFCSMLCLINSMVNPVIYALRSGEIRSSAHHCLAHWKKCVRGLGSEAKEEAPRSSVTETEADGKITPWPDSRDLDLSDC

[4] = Selectivity ratio of Ki for rat cannabinoid CB1 receptor to Ki for human cannabinoid CB2 receptor

For `O=S(=O)(CCCC(F)(F)F)Oc1cccc(Oc2cccc3c2C[C@H](CO)C3)c1`, the Ki [1] was 0.00046 µM.
Work on `N#Cc1c(C(F)(F)F)ccc2c1oc1cccc(OS(=O)(=O)CCCC(F)(F)F)c12` yielded a Ki (Cannabinoid receptor 1) of 1.9 µM, a Ki (Cannabinoid receptor 2 [2]) of 0.676 µM and a Ki (Cannabinoid receptor 2 [3]) of 1.81 µM. For the same compound, the Ratio Ki [4] was 1.05.
`N#Cc1c(C(F)(F)F)ccc2c1oc1cc(OS(=O)(=O)CCCC(F)(F)F)ccc12` showed a Ki (Cannabinoid receptor 1) of 1.06 µM, a Ki (Cannabinoid receptor 2 [2]) of 0.339 µM and a Ki (Cannabinoid receptor 2 [3]) of 0.317 µM. The Ratio Ki [4] was 3.35.
In the case of `N#Cc1c(C(F)(F)F)ccc2c1oc1ccc(OS(=O)(=O)CCCC(F)(F)F)cc12`, the Ki (Cannabinoid receptor 1) is reported as 2.53 µM, the Ki (Cannabinoid receptor 2 [2]) is reported as 1.71 µM and the Ki (Cannabinoid receptor 2 [3]) is reported as 3.29 µM. It also gave a Ratio Ki [4] of 0.76.
`N#Cc1c(C(F)(F)F)ccc2c1Oc1c(cccc1OS(=O)(=O)CCCC(F)(F)F)C2` gave a Ki (Cannabinoid receptor 1) of 14.4 µM, a Ki (Cannabinoid receptor 2 [2]) of 1.13 µM and a Ki (Cannabinoid receptor 2 [3]) of 1.16 µM. For the same compound, the Ratio Ki [4] was 12.4.
Compound `N#Cc1c(C(F)(F)F)ccc2c1oc1c(OS(=O)(=O)CCCC(F)(F)F)cccc12` has a Ki (Cannabinoid receptor 1) of 2.28 µM, a Ki (Cannabinoid receptor 2 [2]) of 0.41 µM and a Ki (Cannabinoid receptor 2 [3]) of 0.253 µM. The Ratio Ki [4] was 9.
`N#Cc1c(Oc2cccc(OS(=O)(=O)CCCC(F)(F)F)c2)cccc1C(F)(F)F` gave a Ratio Ki [4] of 1.21.
